# Experimental data reported in ChEMBL document CHEMBL1240416, “Synthesis, structure and DNA cleavage studies of coumarin analogues of tetrahydroisoquinoline and protoberberine alkaloids” (Eur J Med Chem, 2010).
# Calls of active or inactive are those of the source. The calls are words filed in the database; no cut-off is given here.
# Key:
# Assay type in all cases: nucleic-acid assay
# Nucleic Acid [1] = assay: Induction of Staphylococcus aureus 6538 DNA cleavage after 2 hrs by agarose gel electrophoresis
# In short: (§1)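 Genomic DNA was isolated from cultures grown at 37 °C (E. coli and S. aureus in nutrient broth for 24 h; A. niger in potato dextrose broth for 48 h). Extraction used Tris/EDTA/SDS lysis, phenol at 55 °C, chloroform:isoamyl alcohol and ethanol precipitation. DNA was incubated 2 h at 37 °C with compound from a 1 mg/mL DMF stock, then run on agarose in TAE at 50 V for about 30 min against marker and untreated-DNA lanes.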
# Nucleic Acid [2] = assay: Induction of Escherichia coli ATCC 35218 DNA cleavage after 2 hrs by agarose gel electrophoresis; in short: as §1
# Nucleic Acid [3] = assay: Induction of Aspergillus niger DNA cleavage after 2 hrs by agarose gel electrophoresis; in short: as §1
Structure (SMILES),Activity (Nucleic Acid [1]),Activity (Nucleic Acid [2]),Activity (Nucleic Acid [3])
COc1cc2c(cc1OC)C(Cc1cc(=O)oc3c1ccc1ccccc13)NCC2 (stereo unspecified),Active,inactive,Active
COc1cc2c(cc1OC)C(Cc1cc(=O)oc3ccc(C)cc13)NCC2 (stereo unspecified),inactive,inactive,inactive
Cc1ccc2c(CC3NCCc4ccccc43)cc(=O)oc2c1 (stereo unspecified),inactive,inactive,inactive
COc1cc2c(cc1OC)C(Cc1cc(=O)oc3cc(C)ccc13)NCC2 (stereo unspecified),inactive,inactive,inactive
O=c1cc(CC2NCCc3ccccc32)c2ccc3ccccc3c2o1 (stereo unspecified),Active,inactive,Active

# More lines, now with the values ahead:
Activity (Nucleic Acid [1]),Activity (Nucleic Acid [2]),Activity (Nucleic Acid [3]),Structure (SMILES)
Active,inactive,Active,O=c1oc2c(ccc3ccccc32)c2c1CN1CCc3ccccc3C1C2 (stereo unspecified)
inactive,inactive,inactive,COc1cc2c(cc1OC)C1Cc3c(c(=O)oc4cc(C)ccc34)CN1CC2 (stereo unspecified)
inactive,inactive,inactive,Cc1ccc2c3c(c(=O)oc2c1)CN1CCc2ccccc2C1C3 (stereo unspecified)
inactive,inactive,inactive,COc1cc2c(cc1OC)C1Cc3c(c(=O)oc4ccc(C)cc34)CN1CC2 (stereo unspecified)
Active,inactive,Active,COc1cc2c(cc1OC)C1Cc3c(c(=O)oc4c3ccc3ccccc34)CN1CC2 (stereo unspecified)
inactive,inactive,inactive,Cc1ccc2oc(=O)c3c(c2c1)CC1c2ccccc2CCN1C3 (stereo unspecified)
inactive,inactive,inactive,Cc1ccc2oc(=O)cc(CC3NCCc4ccccc43)c2c1 (stereo unspecified)
